Reference: ChEMBL document CHEMBL1649546, “Extended-spectrum properties of CMY-30, a Val211Gly mutant of CMY-2 cephalosporinase” (Antimicrob Agents Chemother, 2009)
≈ marks a conversion by molar mass, not a printed value. Calls of active or inactive are those of the source. The calls are words filed in the database; no cut-off is given here.

What was measured:
Escherichia coli [1] = assay: Antibacterial activity against 5 x 10^5 CFU/ml CMY-2 producing Escherichia coli MC4100 harboring plasmid AC-cmy2 by microdilution method; type: functional
In short: (§1)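 Broth microdilution MIC in Mueller-Hinton broth with an inoculum of 5 × 10^5 CFU/ml. Isogenic E. coli MC4100 strains (vector control or carrying CMY-2 or CMY-30) were tested in parallel.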

Escherichia coli [2] = assay: Antibacterial activity against 5 x 10^5 CFU/ml CMY-30 producing Escherichia coli MC4100 harboring plasmid AC-cmy30 by microdilution method; type: functional; in short: as §1
Escherichia coli [3] = assay: Ratio of Kcat to Km for Escherichia coli MC4100 Beta-Lactamase CMY-30 harboring Val211?Gly211 mutation
In short: (§2)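 Enzyme source was E. coli MC4100 carrying high-copy plasmids pB-cmy30 or pB-cmy2. Enzyme was released by sonication in 20 mM Tris, pH 7.4, then purified by Q- and S-Sepharose ion exchange to >95% purity by SDS-PAGE. Values are means of four independent measurements. For some β-lactams, Km was obtained as Ki using cephalothin as reporter substrate.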

[4] = (§3) Inhibition of Escherichia coli MC4100 Beta-Lactamase CMY-2 using cephalothin as reporter substrate
Escherichia coli [5] = assay: Activity of Escherichia coli MC4100 Beta-Lactamase CMY-2
In short: (§4)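 CMY-2 purified from E. coli MC4100 carrying high-copy plasmid pB-cmy2. Cells in 20 mM Tris pH 7.4 sonicated, then Q- and S-Sepharose ion exchange, >95% pure by SDS-PAGE. Kinetic constants are means of four independent measurements. For some β-lactams Km was determined as Ki with cephalothin as reporter substrate.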

Escherichia coli [6] = assay: Antibacterial activity against 5 x 10^5 CFU/ml Escherichia coli MC4100 harboring plasmid ACYC184 by microdilution method; type: functional; in short: as §1
Escherichia coli [7] = assay: Ratio of Kcat to Km for Escherichia coli MC4100 Beta-Lactamase CMY-2; in short: as §4
[8] = Inhibition of Escherichia coli MC4100 Beta-Lactamase CMY-30 using cephalothin as reporter substrate
Escherichia coli [9] = assay: Activity of Escherichia coli MC4100 Beta-Lactamase CMY-30 harboring Val211?Gly211 mutation; in short: as §2
Escherichia coli [10] = assay: Inhibition of Escherichia coli DH5alpha beta-lactamase CMY-2 assessed as aztreonam hydrolysis
In short: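 Agar bioassay on MH agar seeded with E. coli DH5α indicator (10^5 CFU/ml), with 30 μg aztreonam disks. Purified cephalosporinase (700 ng in 10 μl phosphate buffer) was applied near each disk. Plates were incubated 18 h at 35°C and read for distortion of the inhibition zone against control disks.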

Escherichia coli [11] = assay: as §3
Escherichia coli [12] = assay: Antibacterial activity against 5 x 10^5 CFU/ml CMY-30 producing Escherichia coli MC4100 harboring plasmid AC-cmy30 by microdilution method in presence of 2 ug/ml clavulanic acid; type: functional
In short: (§5)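 Broth microdilution MIC in Mueller-Hinton broth with an inoculum of 5 × 10^5 CFU/ml. Clavulanic acid was held at a fixed 2 μg/ml. Isogenic E. coli MC4100 strains (vector control or carrying CMY-2 or CMY-30) were tested in parallel.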

Escherichia coli [13] = assay: Antibacterial activity against 5 x 10^5 CFU/ml CMY-2 producing Escherichia coli MC4100 harboring plasmid AC-cmy2 by microdilution method in presence of 2 ug/ml clavulanic acid; type: functional; in short: as §5
Escherichia coli [14] = assay: Antibacterial activity against 5 x 10^5 CFU/ml Escherichia coli MC4100 harboring plasmid ACYC184 by microdilution method in presence of 2 ug/ml clavulanic acid; type: functional; in short: as §5
Escherichia coli [15] = assay: Antibacterial activity against 5 x 10^5 CFU/ml CMY-2 producing Escherichia coli MC4100 harboring plasmid AC-cmy2 by microdilution method in presence of 4 ug/ml Tazobactam; type: functional
In short: (§6)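 Broth microdilution MICs in Mueller-Hinton broth, inoculum 5 × 10^5 CFU/ml. Isogenic E. coli MC4100 strains carrying CMY-30, CMY-2 or no CMY gene were tested in parallel. Tazobactam was held at a fixed 4 μg/ml.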

Escherichia coli [16] = assay: Antibacterial activity against 5 x 10^5 CFU/ml CMY-30 producing Escherichia coli MC4100 harboring plasmid AC-cmy30 by microdilution method in presence of 4 ug/ml Tazobactam; type: functional; in short: as §6
Escherichia coli [17] = assay: Antibacterial activity against 5 x 10^5 CFU/ml Escherichia coli MC4100 harboring plasmid ACYC184 by microdilution method in presence of 4 ug/ml Tazobactam; type: functional; in short: as §6

Row | Structure (SMILES) | MIC (Escherichia coli [1]) [µg/mL] | MIC (Escherichia coli [2]) [µg/mL] | kcat/Km (Escherichia coli [3]) [M⁻¹ s⁻¹] | Ki [4] [nM] | kcat (Escherichia coli [5]) [s⁻¹] | MIC (Escherichia coli [6]) [µg/mL] | kcat/Km (Escherichia coli [7]) [M⁻¹ s⁻¹] | Ki [8] [nM] | kcat (Escherichia coli [9]) [s⁻¹] | other results
1 | CO/N=C(\C(=O)N[C@@H]1C(=O)N2C(C(=O)[O-])=C(C[N+]3(C)CCCC3)CS[C@H]12)c1csc(N)n1 | 0.25 (≈ 0.52 µM) | 0.25 (≈ 0.52 µM) |  |  |  |  |  |  |  | 
2 | CO/N=C(\C(=O)N[C@@H]1C(=O)N2C(C(=O)O)=C(COC(C)=O)CS[C@H]12)c1csc(N)n1 [CEFOTAXIME] | 16 (≈ 35.1 µM) | 256 (≈ 562 µM) | 5.7e+06 | 5 | < 0.01 | 0.12 (≈ 0.263 µM) | < 2e+06 | 300 | 1.7 | 
3 | CO[C@@]1(NC(=O)Cc2cccs2)C(=O)N2C(C(=O)O)=C(COC(N)=O)CS[C@@H]21 [CEFOXITIN] | > 512 | > 512 | 1.6e+06 | 150 | 0.35 | 2 (≈ 4.68 µM) | 2.3e+06 | 170 | 0.28 | 
4 | C[C@]1(Cn2ccnn2)[C@H](C(=O)O)N2C(=O)C[C@H]2S1(=O)=O [TAZOBACTAM] |  |  |  | 800 |  |  |  | > 1000 |  | 
5 | CO/N=C(\C(=O)N[C@@H]1C(=O)N2C(C(=O)O)=C(COC(N)=O)CS[C@H]12)c1ccco1 [CEFUROXIME] | > 512 | > 512 |  |  |  | 2 (≈ 4.71 µM) |  |  |  | 
6 | C[C@H]1[C@H](NC(=O)/C(=N\OC(C)(C)C(=O)O)c2csc(N)n2)C(=O)N1S(=O)(=O)O [AZTREONAM] | 16 (≈ 36.7 µM) | 128 (≈ 294 µM) |  | 2.1 |  |  |  | 17 |  | Activity (Escherichia coli [10]): Active
7 | CC1(C)S[C@@H]2[C@H](NC(=O)Cc3ccccc3)C(=O)N2[C@H]1C(=O)O [PENICILLIN G] |  |  | 3.8e+07 |  | 24 |  | 4e+07 | 600 | 23 | Km (Escherichia coli [11]): 0.6 µM
8 | CC1(C)S[C@@H]2[C@H](NC(=O)[C@H](N)c3ccc(O)cc3)C(=O)N2[C@H]1C(=O)O [AMOXICILLIN] | > 512 | > 512 |  |  |  | 4 (≈ 10.9 µM) |  |  |  | MIC (Escherichia coli [12]): > 512 µg/mL; MIC (Escherichia coli [13]): > 512 µg/mL; MIC (Escherichia coli [14]): 4 µg/mL
9 | CCN1CCN(C(=O)N[C@@H](C(=O)N[C@@H]2C(=O)N3[C@@H]2SC(C)(C)[C@@H]3C(=O)O)c2ccccc2)C(=O)C1=O [PIPERACILLIN] | 128 (≈ 247 µM) | 64 (≈ 124 µM) |  |  |  | 0.5 (≈ 0.966 µM) |  |  |  | MIC (Escherichia coli [15]): 16 µg/mL; MIC (Escherichia coli [16]): 16 µg/mL; MIC (Escherichia coli [17]): 0.5 µg/mL
10 | Cc1onc(-c2ccccc2Cl)c1C(=O)N[C@@H]1C(=O)N2[C@@H]1SC(C)(C)[C@@H]2C(=O)O [CLOXACILLIN] |  |  |  | 0.2 |  |  |  | 2.3 |  | 
11 | CC1(C)S[C@@H]2[C@H](NC(=O)[C@H](C(=O)O)c3ccsc3)C(=O)N2[C@H]1C(=O)O [TICARCILLIN] | > 512 | > 512 |  |  |  | 2 (≈ 5.2 µM) |  |  |  | MIC (Escherichia coli [12]): > 512 µg/mL; MIC (Escherichia coli [13]): > 512 µg/mL; MIC (Escherichia coli [14]): 1 µg/mL
12 | C[C@]1(/C=C\C#N)[C@H](C(=O)O)N2C(=O)C[C@H]2S1(=O)=O |  |  |  | 100 |  |  |  | 200 |  | 
13 | CC(C)(O/N=C(\C(=O)N[C@@H]1C(=O)N2C(C(=O)[O-])=C(C[n+]3ccccc3)CS[C@H]12)c1csc(N)n1)C(=O)O [CEFTAZIDIME] | 128 (≈ 234 µM) | > 512 | 2.9e+06 | 20 | 0.01 | 0.25 (≈ 0.457 µM) | 500000 | 140 | 0.4 | 
14 | CC(=O)OCC1=C(C(=O)O)N2C(=O)[C@@H](NC(=O)Cc3cccs3)[C@H]2SC1 [CEPHALOTHIN] | > 512 | > 512 | 1e+07 |  | 267 | 2 (≈ 5.04 µM) | 1.6e+07 |  | 256 | Km (Escherichia coli [5]): 17 µM; Km (Escherichia coli [9]): 26 µM
15 | N[C@@H](C(=O)N[C@@H]1C(=O)N2C(C(=O)O)=C(Cl)CS[C@H]12)c1ccccc1 [CEFACLOR ANHYDROUS] | > 512 | > 512 |  |  |  | 2 (≈ 5.44 µM) |  |  |  | 
